# Data as given in ChEMBL document CHEMBL2040831, “Discovery of ((S)-5-(methoxymethyl)-7-(1-methyl-1H-indol-2-yl)-2-(trifluoromethyl)-4,7-dihydropyrazolo[1,5-a]pyrimidin-6-yl)((S)-2-(3-methylisoxazol-5-yl)pyrrolidin-1-yl)methanone as a potent and selective I(Kur) inhibitor” (J Med Chem, 2012).
# Activity calls are given as the source filed them. The calls are words filed in the database; no cut-off is given here.
# Experiments:
# [1] = target: T1, Potassium voltage-gated channel subfamily A member 5 (Homo sapiens, UniProt P22460); assay: Inhibition of human KV1.5 ion channel expressed in mouse L929 cells by whole cell patch clamp assay; type: cell-based
# hERG (KCNH2) = hERG (KCNH2) (Homo sapiens, UniProt Q12809); assay: Inhibition of human ERG expressed in HEK293 cells at 10 uM by patch clamp assay; type: cell-based; details: HEK293 cells expressing human ERG
# [2] = Drug degradation assessed as GSH adduct formation by fluorescence detection assay; type: physicochemical
# Procedure, shortened: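 Test article at 100 μM incubated 30 min at 37 °C with 2 mg/mL human liver microsomes in 0.1 M potassium phosphate buffer containing 2 mM NADPH and 2 mM dansyl glutathione. Quenched with 2 volumes of 5 mM dithiothreitol in methanol, vortexed and centrifuged. Supernatant analysed by HPLC with fluorescence detection (Ex 340 nm, Em 525 nm) to quantify GSH adducts.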
# [3] = target: T1, Potassium voltage-gated channel subfamily A member 5; assay: Inhibition of human KV1.5 ion channel expressed in mouse L929 cells at 0.3 uM by whole cell patch clamp assay; type: cell-based
# Liver microsomes [4] = assay: Metabolic stability in human liver microsomes; type: ADME, Microsome
# Liver microsomes [5] = assay: Metabolic stability in rat liver microsomes; type: ADME, Microsome
# [6] = Volume of distribution at steady state in dog at 5.6 umol/kg, iv and 5.2 umol/kg, po; type: ADME, organism-based, Canis lupus familiaris; details: in vivo, read-out: Vdss
# [7] = Clearance in dog at 5.6 umol/kg, iv and 5.2 umol/kg, po; type: ADME, organism-based, Canis lupus familiaris; details: in vivo
# [8] = Half life in dog at 5.6 umol/kg, iv and 5.2 umol/kg, po; type: ADME, organism-based, Canis lupus familiaris; details: in vivo
# [9] = Oral bioavailability in dog at 5.2 umol/kg; type: ADME, organism-based, Canis lupus familiaris; details: in vivo
# Plasma [10] = assay: Plasma concentration in methoxamine-sensitised rabbit AERP model at 1 mg/kg, iv; type: ADME, organism-based, Oryctolagus cuniculus; set-up: dose 1 mg/kg, route intravenous; details: in vivo
# Plasma [11] = assay: Plasma concentration in methoxamine-sensitised rabbit AERP model at 0.3 mg/kg, iv; type: ADME, organism-based, Oryctolagus cuniculus; set-up: dose 0.3 mg/kg, route intravenous; details: in vivo
# Plasma [12] = assay: Plasma concentration in methoxamine-sensitised rabbit AERP model at 3 mg/kg, iv; type: ADME, organism-based, Oryctolagus cuniculus; set-up: dose 3 mg/kg, route intravenous; details: in vivo
# Plasma [13] = assay: Plasma concentration in methoxamine-sensitised rabbit AERP model at 10 mg/kg, iv; type: ADME, organism-based, Oryctolagus cuniculus; set-up: dose 10 mg/kg, route intravenous; details: in vivo
# Oryctolagus cuniculus [14] = assay: Proarrythmic activity in methoxamine-sensitized rabbit assessed as increase in ventricular effective refractory period at 0.3 to 10 mg/kg, iv relative to control; type: organism-based, Cardiac ventricle; set-up: dose 0.3-10 mg/kg, route intravenous; details: in vivo
# [15] = target: Voltage-gated inwardly rectifying potassium channel KCNH2 (Homo sapiens, UniProt Q12809); assay: Inhibition of human ERG expressed in HEK293 cells by patch clamp assay; type: cell-based
# [16] = Inhibition of ICAL ion channel
# [17] = Inhibition of ICAL ion channel at 10 uM
# [18] = Inhibition of INa ion channel
# [19] = Inhibition of INa ion channel at 10 uM
# [20] = target: T2, A-type voltage-gated potassium channel KCND3 (Homo sapiens, UniProt Q9UK17); assay: Inhibition of KV4.3 ion channel
# T2 sequence (Q9UK17 whole entry): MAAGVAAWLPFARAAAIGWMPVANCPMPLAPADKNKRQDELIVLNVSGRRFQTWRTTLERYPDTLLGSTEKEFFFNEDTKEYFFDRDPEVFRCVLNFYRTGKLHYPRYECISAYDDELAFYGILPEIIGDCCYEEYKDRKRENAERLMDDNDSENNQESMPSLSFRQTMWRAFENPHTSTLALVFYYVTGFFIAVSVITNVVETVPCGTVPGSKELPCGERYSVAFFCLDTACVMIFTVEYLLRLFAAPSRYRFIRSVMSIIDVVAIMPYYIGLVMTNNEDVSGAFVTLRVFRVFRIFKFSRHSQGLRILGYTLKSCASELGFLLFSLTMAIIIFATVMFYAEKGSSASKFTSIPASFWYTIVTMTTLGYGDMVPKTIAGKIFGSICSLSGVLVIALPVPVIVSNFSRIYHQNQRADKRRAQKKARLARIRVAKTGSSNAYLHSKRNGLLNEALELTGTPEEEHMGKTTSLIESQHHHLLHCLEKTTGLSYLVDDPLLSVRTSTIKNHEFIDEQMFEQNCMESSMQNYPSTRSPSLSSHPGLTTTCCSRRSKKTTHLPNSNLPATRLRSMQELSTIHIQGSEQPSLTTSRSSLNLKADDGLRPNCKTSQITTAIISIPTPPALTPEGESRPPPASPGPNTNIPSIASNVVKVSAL
# [21] = Volume of distribution at steady state in rat at 12 umol/kg, iv and 25.5 umol/kg, po; type: ADME, organism-based; details: in vivo, read-out: Vdss
# [22] = Clearance in rat at 12 umol/kg, iv and 25.5 umol/kg, po; type: ADME, organism-based; details: in vivo
# [23] = Half life in rat at 12 umol/kg, iv and 25.5 umol/kg, po; type: ADME, organism-based; details: in vivo
# [24] = Oral bioavailability in rat at 25.5 umol/kg; type: ADME, organism-based; details: in vivo
# [25] = Volume of distribution at steady state in rabbit at 5.6 umol/kg, iv; type: ADME, organism-based, Oryctolagus cuniculus; details: in vivo, read-out: Vdss
# [26] = Clearance in rabbit at 5.6 umol/kg, iv; type: ADME, organism-based, Oryctolagus cuniculus; details: in vivo
# [27] = Half life in rabbit at 5.6 umol/kg, iv; type: ADME, organism-based, Oryctolagus cuniculus; details: in vivo
# [28] = Volume of distribution at steady state in rat at 12 umol/kg, iv and 26 umol/kg, po; type: ADME, organism-based; details: in vivo, read-out: Vdss
# [29] = Clearance in rat at 12 umol/kg, iv and 26 umol/kg, po; type: ADME, organism-based; details: in vivo
# [30] = Half life in rat at 12 umol/kg, iv and 26 umol/kg, po; type: ADME, organism-based; details: in vivo
# [31] = Oral bioavailability in rat at 26 umol/kg; type: ADME, organism-based; details: in vivo
# Oryctolagus cuniculus [32] = assay: Antiatrial fibrillation activity in methoxamine-sensitised rabbit assessed as increase in atrial effective refractory period at 0.3 to 10 mg/kg, iv relative to control; type: functional, organism-based; details: Cardiac atrium
# Oryctolagus cuniculus [33] = assay: Antiatrial fibrillation activity in methoxamine-sensitised rabbit assessed as increase in atrial effective refractory period at 1 mg/kg, iv relative to control; type: functional, Cardiac atrium
# Chain of hERG (KCNH2) (Q12809 whole entry): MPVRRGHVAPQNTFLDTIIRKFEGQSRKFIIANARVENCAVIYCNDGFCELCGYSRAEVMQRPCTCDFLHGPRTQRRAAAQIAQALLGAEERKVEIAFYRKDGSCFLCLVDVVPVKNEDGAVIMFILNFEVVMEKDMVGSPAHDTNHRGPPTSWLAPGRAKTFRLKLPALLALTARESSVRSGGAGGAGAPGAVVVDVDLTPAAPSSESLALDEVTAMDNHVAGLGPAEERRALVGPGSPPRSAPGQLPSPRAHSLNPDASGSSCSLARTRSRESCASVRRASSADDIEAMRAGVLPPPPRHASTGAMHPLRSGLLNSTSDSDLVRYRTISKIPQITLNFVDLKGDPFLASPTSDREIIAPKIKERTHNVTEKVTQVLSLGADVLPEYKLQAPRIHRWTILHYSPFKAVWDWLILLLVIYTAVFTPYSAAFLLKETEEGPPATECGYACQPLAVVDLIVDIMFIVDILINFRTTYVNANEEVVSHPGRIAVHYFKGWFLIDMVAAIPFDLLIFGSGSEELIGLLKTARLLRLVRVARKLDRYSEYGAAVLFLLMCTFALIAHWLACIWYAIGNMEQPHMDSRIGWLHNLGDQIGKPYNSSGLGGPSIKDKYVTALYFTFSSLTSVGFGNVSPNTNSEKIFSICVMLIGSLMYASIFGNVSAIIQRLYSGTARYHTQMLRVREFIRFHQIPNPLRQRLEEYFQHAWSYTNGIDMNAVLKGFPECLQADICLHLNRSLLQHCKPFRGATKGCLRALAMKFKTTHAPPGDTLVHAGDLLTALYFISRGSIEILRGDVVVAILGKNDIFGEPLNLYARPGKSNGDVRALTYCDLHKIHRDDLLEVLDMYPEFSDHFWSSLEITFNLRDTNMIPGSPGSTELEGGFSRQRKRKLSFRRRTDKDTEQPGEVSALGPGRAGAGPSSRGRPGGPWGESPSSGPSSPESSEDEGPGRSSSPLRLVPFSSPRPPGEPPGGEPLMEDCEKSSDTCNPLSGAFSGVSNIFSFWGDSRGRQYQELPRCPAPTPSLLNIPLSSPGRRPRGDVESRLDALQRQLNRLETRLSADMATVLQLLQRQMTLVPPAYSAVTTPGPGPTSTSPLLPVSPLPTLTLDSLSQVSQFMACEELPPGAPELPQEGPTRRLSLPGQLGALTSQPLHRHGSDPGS
# T1 sequence (P22460 whole entry): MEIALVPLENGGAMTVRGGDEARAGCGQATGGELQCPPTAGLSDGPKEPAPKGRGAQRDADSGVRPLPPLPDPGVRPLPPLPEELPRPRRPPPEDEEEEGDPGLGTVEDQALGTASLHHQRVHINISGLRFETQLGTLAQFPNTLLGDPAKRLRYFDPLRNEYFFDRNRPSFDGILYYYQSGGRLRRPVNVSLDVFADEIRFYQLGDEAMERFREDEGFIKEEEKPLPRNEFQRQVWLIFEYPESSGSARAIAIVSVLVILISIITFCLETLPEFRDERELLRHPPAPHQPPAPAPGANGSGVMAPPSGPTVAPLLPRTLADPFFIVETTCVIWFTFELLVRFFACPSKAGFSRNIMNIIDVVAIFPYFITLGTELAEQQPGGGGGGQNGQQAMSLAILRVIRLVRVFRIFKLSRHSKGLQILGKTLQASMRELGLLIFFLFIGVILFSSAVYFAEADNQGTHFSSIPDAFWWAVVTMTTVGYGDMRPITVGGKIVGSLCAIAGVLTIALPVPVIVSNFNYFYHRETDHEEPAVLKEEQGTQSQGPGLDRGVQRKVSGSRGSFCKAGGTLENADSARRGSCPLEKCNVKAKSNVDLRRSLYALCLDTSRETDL
# Chain of Voltage-gated inwardly rectifying potassium channel KCNH2 (Q12809 whole entry): as the sequence (Q12809 whole entry) above
structure (smiles),measurement,setting,value
CC1=C(C(=O)N2CCN(c3ccc(F)cc3)CC2)C(c2ccc(Cl)c(Cl)c2)n2nc(C(F)(F)F)cc2N1 (racemic),IC50,[1],419 nM
CC1=C(C(=O)N2CCC[C@H]2c2cc(C)no2)[C@@H](c2ccc(Cl)c(Cl)c2)n2nccc2N1,IC50,[1],83 nM
same,inhibition at 10 µM,hERG (KCNH2),41%
same,GSH adduct formation,[2],21%
CC1=C(C(=O)N2CCN(c3ccccc3)CC2)C(c2ccc(Cl)c(Cl)c2)n2nc(C)cc2N1 (racemic),IC50,[1],149 nM
same,inhibition at 10 µM,hERG (KCNH2),29%
CC1=C(C(=O)N2CCC[C@H]2c2cc(C)no2)[C@@H](c2nc3ccccc3s2)n2nc(C(F)(F)F)cc2N1,IC50,[1],281 nM
CC1=C(C(=O)N2CCC[C@H]2c2cc(C)no2)[C@@H](c2cc3ccccc3n2C)n2nc(C(F)(F)F)cc2N1,IC50,[1],72 nM
same,inhibition at 10 µM,hERG (KCNH2),19%
CC1=C(C(=O)N2CCC[C@H]2c2ccc(F)cc2)[C@@H](c2ccc(Cl)c(Cl)c2)n2ncc(C)c2N1,inhibition,[3],45%
same,GSH adduct formation,[2],< 1%
CC1=C(C(=O)N2CCN(c3ccc(F)cc3)CC2)C(c2ccc(Cl)c(Cl)c2)n2ncc(Cl)c2N1 (racemic),inhibition,[3],24%
same,GSH adduct formation,[2],4%
CC1=C(C(=O)N2CCN(c3ccc(F)cc3)CC2)C(c2ccc(Cl)c(Cl)c2)n2nc(Cl)cc2N1 (racemic),IC50,[1],209 nM
CC1=C(C(=O)N2CCN(c3ccc(F)cc3)CC2)C(c2ccc(Cl)c(Cl)c2)n2nc(C)cc2N1 (racemic),IC50,[1],124 nM
same,inhibition at 10 µM,hERG (KCNH2),60%
same,GSH adduct formation,[2],< 1%
same,Stability,Liver microsomes [4],Unstable
same,Stability,Liver microsomes [5],Unstable
CC1=C(C(=O)N2CCN(c3ccc(F)cc3)CC2)[C@@H](c2ccc(Cl)c(Cl)c2)n2nccc2N1,inhibition at 10 µM,hERG (KCNH2),42%
COCC1=C(C(=O)N2CCC[C@H]2c2cc(C)no2)[C@@H](c2cc3ccccc3n2C)n2nc(C(F)(F)F)cc2N1,IC50,[1],150 nM
same,inhibition at 10 µM,hERG (KCNH2),14%
same,Vd,[6],3.7 L/kg
same,clearance,[7],29 mL/min/kg
same,half-life,[8],1.8 h
same,bioavailability,[9],31%
same,concentration,Plasma [10],700 nM
same,concentration,Plasma [11],300 nM
same,concentration,Plasma [12],2100 nM
same,concentration,Plasma [13],13400 nM
same,Activity,Oryctolagus cuniculus [14],Non-toxic
same,IC50,[15],> 10000 nM
same,IC50,[16],> 10000 nM
same,inhibition,[17],37%
same,IC50,[18],> 10000 nM
same,inhibition,[19],10%
same,IC50,[20],5800 nM
same,Vd,[21],1.9 L/kg
same,clearance,[22],12 mL/min/kg
same,half-life,[23],2.5 h
same,bioavailability,[24],61%
same,Vd,[25],5 L/kg
same,clearance,[26],47 mL/min/kg
same,half-life,[27],2 h
CC1=C(C(=O)N2CCC[C@H]2c2ccc(F)cc2)[C@@H](c2ccc(Cl)c(Cl)c2)n2nc(C(F)(F)F)cc2N1,inhibition,[3],37%
CC1=C(C(=O)N2CCC[C@H]2c2cc(C)no2)[C@@H](c2ccc(Cl)c(Cl)c2)n2nc(C(F)(F)F)cc2N1,IC50,[1],101 nM
same,inhibition at 10 µM,hERG (KCNH2),47%
same,GSH adduct formation,[2],< 1%
same,Stability,Liver microsomes [4],Stable
same,Stability,Liver microsomes [5],Stable
same,Vd,[28],3 L/kg
same,clearance,[29],27 mL/min/kg
same,half-life,[30],1 h
same,bioavailability,[31],68%
same,Vd,[6],1.7 L/kg
same,clearance,[7],11 mL/min/kg
same,half-life,[8],1.8 h
same,bioavailability,[9],53%
same,Activity,Oryctolagus cuniculus [32],Active
same,Activity,Oryctolagus cuniculus [33],20%
same,concentration,Plasma [10],1700 nM
same,concentration,Plasma [11],700 nM
same,concentration,Plasma [12],6700 nM
same,concentration,Plasma [13],17300 nM
same,Activity,Oryctolagus cuniculus [14],Non-toxic
CC1=C(C(=O)N2CCC[C@H]2c2cc(C)no2)[C@@H](c2ccc(Cl)c(Cl)c2)n2nc(C)cc2N1,IC50,[1],165 nM
same,inhibition at 10 µM,hERG (KCNH2),13%
same,GSH adduct formation,[2],< 1%
same,Stability,Liver microsomes [4],Unstable
same,Stability,Liver microsomes [5],Unstable
CC1=C(C(=O)N2CCC[C@H]2c2ccc(F)cc2)[C@@H](c2ccc(Cl)c(Cl)c2)n2nc(C)cc2N1,IC50,[1],100 nM
same,inhibition at 10 µM,hERG (KCNH2),10%
same,GSH adduct formation,[2],5%
same,Stability,Liver microsomes [4],Unstable
same,Stability,Liver microsomes [5],Unstable
CC1=C(C(=O)N2CCC[C@H]2c2cc(C)no2)[C@@H](c2nc3ccccc3n2C)n2nc(C(F)(F)F)cc2N1,inhibition,[3],36%
COCC1=C(C(=O)N2CCC[C@H]2c2cc(C)no2)[C@@H](c2ccc(Cl)c(Cl)c2)n2nccc2N1,IC50,[1],70 nM
same,inhibition at 10 µM,hERG (KCNH2),14%
CC1=C(C(=O)N2CCC[C@H]2c2cc(C)no2)[C@@H](c2ccc(Cl)c(Cl)c2)n2nc(C3CC3)cc2N1,IC50,[1],227 nM
CC1=C(C(=O)N2CCC[C@H]2c2ccc(F)cc2)[C@@H](c2ccc(Cl)c(Cl)c2)n2nccc2N1 [BMS-394136],inhibition at 10 µM,hERG (KCNH2),30%
same,GSH adduct formation,[2],33%
